Calls of active or inactive are those of the source. No cut-off for these calls is given here.
Tests used:
[1] = target: Microtubule-associated protein tau (Homo sapiens) (UniProt P10636); test: Inhibition of heparin-induced 4R tau (unknown origin) aggregation at 100 uM after 3 days by ThT fluorescence assay relative to control
Procedure, shortened: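 20 μM 4R tau plus 5 μM heparin (avg MW 15 000) in 100 mM sodium acetate pH 7.0, ± 100 μM compound, incubated 3 days at 37 °C with 1 mM DTT added daily. ThT 12.5 μM then added, 1 h at room temperature. Spectra read with excitation 440 nm, emission 450–750 nm; intensity at emission maximum compared with tau alone.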

[2] = target: Microtubule-associated protein tau (Homo sapiens) (UniProt P10636); test: Inhibition of heparin-induced 4R tau (unknown origin) aggregation at 200 uM after 24 hrs by filter trap assay
Procedure, shortened: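 Heparin-induced fibrillisation of 4R tau in PBS with 200 μM compound, 37 °C, 24 h. Fibrils diluted to 0.8 μM tau in 2% SDS, vacuum-filtered through membrane, washed twice with 2% SDS, probed with 4R tau-specific antibody, chemiluminescent dot detection and densitometry; 7 independent experiments.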

[3] = target: Microtubule-associated protein tau (Homo sapiens) (UniProt P10636); test: Induction of heparin-induced recombinant 4R tau (unknown origin) fibril oxidation at cysteine residues at 200 uM after 2 hrs by oregon green binding assay
Procedure, shortened: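 Recombinant 4R tau (10 μM) fibrillised with 40 μM heparin in sodium acetate buffer pH 7, ± 200 μM compound, 37 °C, 2 h. Controls reduced with 1 mM DTT or oxidised with 20% v/v DMSO. Then labeled with Oregon green-iodoacetamide 30 min at room temperature, SDS-PAGE, fluorescence imaging. Band intensity normalized to Coomassie-stained total tau; 5 independent experiments.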

Microtubule-associated protein tau (Homo sapiens), sequence (P10636 whole entry): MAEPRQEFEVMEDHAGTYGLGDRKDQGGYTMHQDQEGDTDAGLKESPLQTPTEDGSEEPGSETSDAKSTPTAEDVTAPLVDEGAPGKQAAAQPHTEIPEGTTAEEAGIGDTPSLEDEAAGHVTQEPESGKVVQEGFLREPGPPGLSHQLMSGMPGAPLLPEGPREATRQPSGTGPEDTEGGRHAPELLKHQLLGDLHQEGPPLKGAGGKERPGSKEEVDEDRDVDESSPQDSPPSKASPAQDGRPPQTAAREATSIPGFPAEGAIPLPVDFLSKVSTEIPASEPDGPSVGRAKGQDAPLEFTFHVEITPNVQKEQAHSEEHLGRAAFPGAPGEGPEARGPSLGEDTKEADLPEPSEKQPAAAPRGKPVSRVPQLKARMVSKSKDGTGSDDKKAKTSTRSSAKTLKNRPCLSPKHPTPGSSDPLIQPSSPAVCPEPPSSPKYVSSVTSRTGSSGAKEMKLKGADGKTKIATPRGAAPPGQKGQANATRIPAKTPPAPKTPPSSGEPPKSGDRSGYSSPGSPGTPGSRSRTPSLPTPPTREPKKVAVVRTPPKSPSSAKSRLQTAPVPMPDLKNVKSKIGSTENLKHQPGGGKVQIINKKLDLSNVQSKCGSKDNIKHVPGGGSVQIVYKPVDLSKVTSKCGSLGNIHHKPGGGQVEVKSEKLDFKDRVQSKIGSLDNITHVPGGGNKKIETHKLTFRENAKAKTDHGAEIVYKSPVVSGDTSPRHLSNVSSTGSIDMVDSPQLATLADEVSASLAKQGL

Nc1scc2c(C(=O)NC3CC3)nn(-c3ccc(F)cc3)c(=O)c12
inhibition [1]: 51% | inhibition [2]: Active | Activity [3]: Active

C=CCO/N=C(\C(=O)NC1CC1)c1csc(N)c1C(=O)Nc1ccc(F)cc1
inhibition [1]: 33% | inhibition [2]: Active | Activity [3]: inactive

Nc1scc(/C(=N/O)C(=O)NC2CC2)c1C(=O)Nc1ccc(F)cc1
inhibition [2]: Active | Activity [3]: Active

Nc1scc(/C(=N/O)C(=O)NC2CC2)c1C(=O)NC12CC3CC(CC(C3)C1)C2
inhibition [1]: 30% | inhibition [2]: Active | Activity [3]: Active

From ChEMBL document CHEMBL4261481, “Ring-opened aminothienopyridazines as novel tau aggregation inhibitors” (Medchemcomm, 2017)
